Tests used:
NCI-H661 = assay: Antiproliferative activity against human NCI-H661 cells after 72 hrs by MTT assay; type: functional; conditions: NCI-H661, 72 h
Outline: (§1)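 Cells were exposed to a range of concentrations for 72 h. Compounds came from 20 mM stocks in 100% DMSO. Cells were then given MEM with 0.4 mg/mL MTT for 2 h, and formazan was read at 570 nm. GI50 was taken from percentage conversion relative to mock-treated controls and reported as mean SD of three independent experiments.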

[1] = Antiproliferative activity against human NPC-TW01 cells after 72 hrs by MTT assay; type: functional; conditions: NPC-TW01, 72 h; outline: as §1
MT2 = assay: Antiproliferative activity against human MT2 cells after 72 hrs by MTT assay; type: functional; conditions: MT2, 72 h; outline: as §1
[2] = Cell cycle arrest in human NPC-TW01 cells assessed as accumulation at S phase at 10.5 uM after 72 hrs by flow cytometry; type: functional, cell-based
Outline: (§2)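 Exponentially growing cells were treated for 72 h. Controls received complete medium with 0.5% DMSO for 72 h. Cells were fixed, incubated with RNase and stained. DNA content was measured on a FACScan flow cytometer, and the percentage of cells in each cell-cycle phase was determined.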

[3] = Cell cycle arrest in human NPC-TW01 cells assessed as accumulation at G2/M phase at 10.5 uM after 72 hrs by flow cytometry; type: functional, cell-based; outline: as §2
[4] = Cell cycle arrest in human NPC-TW01 cells assessed as accumulation at sub-G1 phase at 10.5 uM after 72 hrs by flow cytometry; type: functional, cell-based; outline: as §2
[5] = Cell cycle arrest in human NPC-TW01 cells assessed as accumulation at G0/G1 phase at 30 uM after 24 hrs by flow cytometry; type: functional, cell-based
Outline: (§3)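 Time course in exponentially growing cells at two concentrations, sampled at the indicated times. Controls were kept in complete medium with 0.3% DMSO for the same periods. Cells were fixed, RNase-treated and stained. DNA content was read on a FACScan flow cytometer, and the percentage of cells in sub-G1, G0/G1, S and G2/M was determined.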

[6] = Cell cycle arrest in human NPC-TW01 cells assessed as accumulation at G0/G1 phase at 30 uM after 48 hrs by flow cytometry; type: functional, cell-based; outline: as §3
[7] = Cell cycle arrest in human NPC-TW01 cells assessed as accumulation at G0/G1 phase at 30 uM after 72 hrs by flow cytometry; type: functional, cell-based; outline: as §3
[8] = Cell cycle arrest in human NPC-TW01 cells assessed as accumulation at G0/G1 phase at 30 uM after 96 hrs by flow cytometry; type: functional, cell-based; outline: as §3
[9] = Cell cycle arrest in human NPC-TW01 cells assessed as accumulation at S phase at 30 uM after 24 hrs by flow cytometry; type: functional, cell-based; outline: as §3
[10] = Cell cycle arrest in human NPC-TW01 cells assessed as accumulation at S phase at 30 uM after 48 hrs by flow cytometry; type: functional, cell-based; outline: as §3
[11] = Cell cycle arrest in human NPC-TW01 cells assessed as accumulation at S phase at 30 uM after 72 hrs by flow cytometry; type: functional, cell-based; outline: as §3
[12] = Cell cycle arrest in human NPC-TW01 cells assessed as accumulation at S phase at 30 uM after 96 hrs by flow cytometry; type: functional, cell-based; outline: as §3
[13] = Cell cycle arrest in human NPC-TW01 cells assessed as accumulation at G2/M phase at 30 uM after 24 hrs by flow cytometry; type: functional, cell-based; outline: as §3
[14] = Cell cycle arrest in human NPC-TW01 cells assessed as accumulation at G2/M phase at 30 uM after 48 hrs by flow cytometry; type: functional, cell-based; outline: as §3
[15] = Cell cycle arrest in human NPC-TW01 cells assessed as accumulation at G2/M phase at 30 uM after 72 hrs by flow cytometry; type: functional, cell-based; outline: as §3
[16] = Cell cycle arrest in human NPC-TW01 cells assessed as accumulation at G2/M phase at 30 uM after 96 hrs by flow cytometry; type: functional, cell-based; outline: as §3
[17] = Cell cycle arrest in human NPC-TW01 cells assessed as accumulation at sub-G1 phase at 30 uM after 24 hrs by flow cytometry; type: functional, cell-based; outline: as §3
[18] = Cell cycle arrest in human NPC-TW01 cells assessed as accumulation at sub-G1 phase at 30 uM after 48 hrs by flow cytometry; type: functional, cell-based; outline: as §3
[19] = Cell cycle arrest in human NPC-TW01 cells assessed as accumulation at sub-G1 phase at 30 uM after 72 hrs by flow cytometry; type: functional, cell-based; outline: as §3
[20] = Cell cycle arrest in human NPC-TW01 cells assessed as accumulation at sub-G1 phase at 30 uM after 96 hrs by flow cytometry; type: functional, cell-based; outline: as §3
[21] = Cell cycle arrest in human NPC-TW01 cells assessed as accumulation at G0/G1 phase at 60 uM after 24 hrs by flow cytometry; type: functional, cell-based; outline: as §3
[22] = Cell cycle arrest in human NPC-TW01 cells assessed as accumulation at G0/G1 phase at 60 uM after 48 hrs by flow cytometry; type: functional, cell-based; outline: as §3
[23] = Cell cycle arrest in human NPC-TW01 cells assessed as accumulation at G0/G1 phase at 60 uM after 72 hrs by flow cytometry; type: functional, cell-based; outline: as §3
[24] = Cell cycle arrest in human NPC-TW01 cells assessed as accumulation at G0/G1 phase at 60 uM after 96 hrs by flow cytometry; type: functional, cell-based; outline: as §3
[25] = Cell cycle arrest in human NPC-TW01 cells assessed as accumulation at S phase at 60 uM after 24 hrs by flow cytometry; type: functional, cell-based; outline: as §3
[26] = Cell cycle arrest in human NPC-TW01 cells assessed as accumulation at S phase at 60 uM after 48 hrs by flow cytometry; type: functional, cell-based; outline: as §3
[27] = Cell cycle arrest in human NPC-TW01 cells assessed as accumulation at S phase at 60 uM after 72 hrs by flow cytometry; type: functional, cell-based; outline: as §3
[28] = Cell cycle arrest in human NPC-TW01 cells assessed as accumulation at S phase at 60 uM after 96 hrs by flow cytometry; type: functional, cell-based; outline: as §3
[29] = Cell cycle arrest in human NPC-TW01 cells assessed as accumulation at G2/M phase at 60 uM after 24 hrs by flow cytometry; type: functional, cell-based; outline: as §3
[30] = Cell cycle arrest in human NPC-TW01 cells assessed as accumulation at G2/M phase at 60 uM after 48 hrs by flow cytometry; type: functional, cell-based; outline: as §3
[31] = Cell cycle arrest in human NPC-TW01 cells assessed as accumulation at G2/M phase at 60 uM after 72 hrs by flow cytometry; type: functional, cell-based; outline: as §3
[32] = Cell cycle arrest in human NPC-TW01 cells assessed as accumulation at G2/M phase at 60 uM after 96 hrs by flow cytometry; type: functional, cell-based; outline: as §3
[33] = Cell cycle arrest in human NPC-TW01 cells assessed as accumulation at sub-G1 phase at 60 uM after 24 hrs by flow cytometry; type: functional, cell-based; outline: as §3
[34] = Cell cycle arrest in human NPC-TW01 cells assessed as accumulation at sub-G1 phase at 60 uM after 48 hrs by flow cytometry; type: functional, cell-based; outline: as §3
[35] = Cell cycle arrest in human NPC-TW01 cells assessed as accumulation at sub-G1 phase at 60 uM after 72 hrs by flow cytometry; type: functional, cell-based; outline: as §3
[36] = Cell cycle arrest in human NPC-TW01 cells assessed as accumulation at sub-G1 phase at 60 uM after 96 hrs by flow cytometry; type: functional, cell-based; outline: as §3
[37] = Cell cycle arrest in human NPC-TW01 cells assessed as accumulation at S phase at 6.0 uM after 72 hrs by flow cytometry; type: functional, cell-based; outline: as §2
[38] = Cell cycle arrest in human NPC-TW01 cells assessed as accumulation at sub-G1 phase at 6.0 uM after 72 hrs by flow cytometry; type: functional, cell-based; outline: as §2
[39] = Cell cycle arrest in human NPC-TW01 cells assessed as accumulation at G0/G1 phase at 6.0 uM after 72 hrs by flow cytometry; type: functional, cell-based; outline: as §2
[40] = Cell cycle arrest in human NPC-TW01 cells assessed as accumulation at G2/M phase at 6.0 uM after 72 hrs by flow cytometry; type: functional, cell-based; outline: as §2
[41] = Cell cycle arrest in human NPC-TW01 cells assessed as accumulation at G0/G1 phase at 48.0 uM after 72 hrs by flow cytometry; type: functional, cell-based; outline: as §2
[42] = Cell cycle arrest in human NPC-TW01 cells assessed as accumulation at S phase at 48.0 uM after 72 hrs by flow cytometry; type: functional, cell-based; outline: as §2
[43] = Cell cycle arrest in human NPC-TW01 cells assessed as accumulation at G2/M phase at 48.0 uM after 72 hrs by flow cytometry; type: functional, cell-based; outline: as §2
[44] = Cell cycle arrest in human NPC-TW01 cells assessed as accumulation at sub-G1 phase at 48.0 uM after 72 hrs by flow cytometry; type: functional, cell-based; outline: as §2

O=C(COc1c(-c2ccccc2)oc2ccccc2c1=O)Nc1ccc(-c2ccccc2)cc1
GI50 (NCI-H661): > 10 µM | GI50 [1]: > 10 µM | GI50 (MT2): > 10 µM

O=C(COc1ccc2oc(-c3ccccc3)cc(=O)c2c1)Nc1ccc(F)cc1
GI50 (NCI-H661): 1.47 µM | GI50 [1]: 0.74 µM | GI50 (MT2): 0.47 µM | Activity [2]: 13.6% | Activity [3]: 5.2% | Activity [4]: 4% | Activity [5]: 52% | Activity [6]: 59.8% | Activity [7]: 71% | Activity [8]: 70.7% | Activity [9]: 27.6% | Activity [10]: 24.2% | Activity [11]: 14.7% | Activity [12]: 15.1% | Activity [13]: 17% | Activity [14]: 13.4% | Activity [15]: 9.47% | Activity [16]: 8.6% | Activity [17]: 3.45% | Activity [18]: 2.59% | Activity [19]: 4.79% | Activity [20]: 5.62% | Activity [21]: 51.5% | Activity [22]: 68.3% | Activity [23]: 73.7% | Activity [24]: 66.7% | Activity [25]: 26.4% | Activity [26]: 18.4% | Activity [27]: 15.7% | Activity [28]: 12.8% | Activity [29]: 19.8% | Activity [30]: 10.5% | Activity [31]: 6.64% | Activity [32]: 7.78% | Activity [33]: 2.27% | Activity [34]: 2.87% | Activity [35]: 4.5% | Activity [36]: 12.7%

O=C(COc1c(-c2ccccc2)oc2ccccc2c1=O)Nc1ccc2ccccc2c1
GI50 (NCI-H661): 6.5 µM | GI50 [1]: 6.52 µM | GI50 (MT2): > 10 µM

O=C(COc1ccc2oc(-c3ccccc3)cc(=O)c2c1)Nc1ccc2ccccc2c1
GI50 (NCI-H661): 6.71 µM | GI50 [1]: 6.75 µM | GI50 (MT2): > 10 µM

COc1ccc(NC(=O)COc2ccc3c(=O)c(-c4ccccc4)coc3c2)cc1
GI50 (NCI-H661): 9.53 µM | GI50 [1]: 6.7 µM | GI50 (MT2): 4.55 µM

COc1ccc(NC(=O)COc2ccc3oc(-c4ccccc4)cc(=O)c3c2)cc1
GI50 (NCI-H661): 0.84 µM | GI50 [1]: 0.71 µM | GI50 (MT2): 3.01 µM | Activity [2]: 13.6% | Activity [3]: 5.3% | Activity [4]: 3.3%

O=c1cc(-c2ccccc2)oc2ccc(OC/C(=N\O)c3ccc(F)cc3)cc12
Activity [37]: 33.2% | Activity [38]: 1.7% | Activity [39]: 22.3% | Activity [40]: 42.8%

O=C(COc1ccc2c(=O)c(-c3ccccc3)coc2c1)Nc1ccc(F)cc1
GI50 (NCI-H661): > 10 µM | GI50 [1]: 0.55 µM | GI50 (MT2): 2.5 µM

O=C(COc1ccc2oc(-c3ccccc3)cc(=O)c2c1)Nc1ccc(-c2ccccc2)cc1
GI50 (NCI-H661): 9.71 µM | GI50 [1]: 0.64 µM | GI50 (MT2): > 10 µM

O=C(COc1ccc2c(=O)cc(-c3ccccc3)oc2c1)Nc1ccc2ccccc2c1
GI50 (NCI-H661): > 10 µM | GI50 [1]: > 10 µM | GI50 (MT2): > 10 µM

COc1ccc(/C(COc2ccc3oc(-c4ccccc4)cc(=O)c3c2)=N/O)cc1
Activity [41]: 0.5% | Activity [42]: 27.5% | Activity [43]: 70.8% | Activity [44]: 1.2%

Reference: ChEMBL document CHEMBL1156563, “Synthesis and antiproliferative evaluation of amide-containing flavone and isoflavone derivatives” (Bioorg Med Chem, 2008)
